Rows were chosen to be rich in hits. Some 2.3% of all compounds tested hit in one or more screens of this group.
ABCG2 block: inhibitors of human ABCG2 transporter, ABCB1 counter-screen. inhibition, % at 6.6 µM. 190,000 compounds, 0.1% hits. AID 1325. IgMXP3 cells, JC-1 efflux, flow cytometry;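 active means inhibition above 80%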;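 further: 0% = DMSO and 100% = nicardipine control wells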
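Test system: ABCG2 IgMXP3 and barcoded ABCB1 CCRF-Adr cell mix; Schedule: cells with compound and JC-1, 10 min at 25 °C, rotating, no wash; Technique: flow cytometry of retained JC-1 fluorescence; Measure: % inhibition of efflux relative to nicardipine and DMSO; Controls: nicardipine high and DMSO low controls.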
MEKK3 PB1 HTS: raises or lowers MEK5 binding to the human MEKK3 PB1 domain. bead-based flow cytometry, Alexa488-MEK5 binding to MEKK3; actives lie on both sides; 0 = blocked by unlabeled MEK5, 100 = vehicle. binding response (% of control), % at 10 µM. 290,000 compounds, 1.4% hits. AID 1529;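 active means binding response more than 3 SD above or below the average of its plate-row segment, actives on both sides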;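 further: Alexa488 bead fluorescence after subtracting the streptavidin-only scavenger bead signal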
ABCB1 inh: blocks JC-1 efflux by human ABCB1 transporter; 190,000 compounds, 0.067% hits; AID 1326; CCRF-Adr cells, flow cytometry; inhibition, % at 6.6 µM; P08183; in the data active means inhibition above about 40%;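 further: 0% = vehicle and 100% = reference inhibitor; higher value means more JC-1 retained so stronger ABCB1 efflux block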
Target sequence (P08183 whole entry, looked up): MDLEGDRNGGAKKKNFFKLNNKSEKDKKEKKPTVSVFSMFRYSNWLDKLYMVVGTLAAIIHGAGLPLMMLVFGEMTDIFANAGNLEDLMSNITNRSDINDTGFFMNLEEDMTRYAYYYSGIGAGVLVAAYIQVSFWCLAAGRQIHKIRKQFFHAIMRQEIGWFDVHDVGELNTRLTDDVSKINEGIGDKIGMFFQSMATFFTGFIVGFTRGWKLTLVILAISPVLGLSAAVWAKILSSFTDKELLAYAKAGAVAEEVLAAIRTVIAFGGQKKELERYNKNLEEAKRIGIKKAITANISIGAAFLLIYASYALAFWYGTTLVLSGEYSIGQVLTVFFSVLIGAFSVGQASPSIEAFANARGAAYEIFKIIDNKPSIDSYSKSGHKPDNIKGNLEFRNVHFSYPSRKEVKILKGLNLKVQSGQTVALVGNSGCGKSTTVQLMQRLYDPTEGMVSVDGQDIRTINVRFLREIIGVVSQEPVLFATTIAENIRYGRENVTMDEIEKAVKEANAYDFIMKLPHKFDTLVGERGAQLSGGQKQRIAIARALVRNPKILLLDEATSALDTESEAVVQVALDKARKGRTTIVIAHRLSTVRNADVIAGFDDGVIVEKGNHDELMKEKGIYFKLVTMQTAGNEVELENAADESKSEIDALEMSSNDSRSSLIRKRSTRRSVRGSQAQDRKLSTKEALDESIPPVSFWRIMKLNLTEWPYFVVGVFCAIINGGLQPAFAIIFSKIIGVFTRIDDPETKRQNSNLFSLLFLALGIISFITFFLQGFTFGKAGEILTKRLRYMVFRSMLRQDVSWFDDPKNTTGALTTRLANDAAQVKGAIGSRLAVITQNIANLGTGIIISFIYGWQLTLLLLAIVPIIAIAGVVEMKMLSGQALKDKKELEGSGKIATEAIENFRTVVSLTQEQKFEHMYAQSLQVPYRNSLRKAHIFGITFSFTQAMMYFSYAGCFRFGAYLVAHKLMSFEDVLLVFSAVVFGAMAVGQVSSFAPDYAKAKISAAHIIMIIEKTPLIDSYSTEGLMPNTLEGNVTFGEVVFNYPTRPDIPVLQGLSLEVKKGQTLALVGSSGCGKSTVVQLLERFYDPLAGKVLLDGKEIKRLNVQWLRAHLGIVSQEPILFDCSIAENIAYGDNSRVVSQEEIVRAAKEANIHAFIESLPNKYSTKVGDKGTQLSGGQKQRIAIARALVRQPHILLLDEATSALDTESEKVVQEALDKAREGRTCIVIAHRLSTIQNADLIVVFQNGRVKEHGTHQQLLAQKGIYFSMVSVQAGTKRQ
MEKK2mut PB1 HTS: signal of MEK5 binding to mutant human MEKK2 PB1 domain; bead flow cytometry, Alexa488-MEK5 binding to MEKK2 mutant; percent response, % at 10 µM; 290,000 compounds, 0.35% hits; in the data active means percent response above about 24%, passing the limit was not always enough
MEKK2wt PB1 HTS: raises or lowers MEK5 binding to wildtype human MEKK2 PB1 domain; binding response (% of control), % at 10 µM; 290,000 compounds, 1.1% hits; Q9Y2U5; bead flow cytometry, Alexa488-MEK5 binding to MEKK2 WT; actives lie on both sides; AID 1531; in the data active means binding response below about 67% or above about 130%
MEKK2wt confirm: raises or lowers MEK5 binding to wildtype human MEKK2, retest | shares compounds with MEKK3 PB1 HTS | bead flow cytometry, Alexa488-MEK5 binding to MEKK2 WT; actives lie on both sides | binding response (% of control), % at 10 µM | 5,900 compounds, 2.4% hits; in the data active means binding response below about 16% or above about 210%; inactive means in between
MEKK2mut-MEK5: signal of MEK5 binding to mutant human MEKK2, retest; percent response, % at 10 µM; shares compounds with MEKK3 PB1 HTS; AID 1893; bead flow cytometry, Alexa488-MEK5 binding to MEKK2 mutant; 5,900 compounds, 2% hits; in the data active means percent response mostly above about 71%, no sharp cut-off; inactive means mostly below about 38%;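 further: higher means compound restores mutant binding toward wildtype level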
MEKK3-MEK5 inh: MEKK3-MEK5 PB1 inhibition, single concentration confirmation; shares compounds with MEKK3 PB1 HTS; AID 1894; binding response (% of control), % at 10 µM; bead flow cytometry, Alexa488-MEK5 binding to MEKK3; active compounds read low; 5,900 compounds, 1.8% hits;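 active means binding response below 72% of control, or above a set upper limit, though filed actives all read lower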;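 further: 100% = DMSO only wells and 0% = binding blocked by excess unlabeled MEK5; lower values mean stronger disruption of MEK5 binding to MEKK3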
An asterisk follows results filed as active; x = not tested or not shown; [ ] = another dose, or the depositor's remark.

SMILES | ABCG2 block | MEKK3 PB1 HTS | ABCB1 inh | MEKK2mut PB1 HTS | MEKK2wt PB1 HTS | MEKK2wt confirm | MEKK2mut-MEK5 | MEKK3-MEK5 inh
C=CCN(C(=O)c1csnn1)C(C(=O)NC1CCCCC1)c1ccc(Cl)cc1 (configuration not stated) | x | 98 | x | -3 | 96 | x | x | x
CN1CCN(C2=Cc3cc(Cl)ccc3Sc3cc(F)ccc32)CC1 | -2 | 83 | -1 | 53* | 202* | 164 | 26 | 103
Cn1c(=O)[nH]c(=O)c2c1nc(SCC(=O)O)n2Cc1ccccc1 | x | 102 | x | 27* | 105 | 106 | 4 | 104
COc1nc(N(C)C)nc(-n2nnc(C(C)=O)c2C)n1 | 46 | 2.0*[inhibitor] | 0 | -42 | 1.0*[inhibitor] | 95 | -8 | 97
O=C(N/N=C/c1ccc(O)cc1)c1ccncc1 | x | 98 | x | 2 | 101 | x | x | x
CCS(=O)(=O)N1CCC(C(=O)Nc2ccc(C(C)=O)cc2)CC1 | x | 98 | x | 0 | 104 | x | x | x
CN(C)CCCN(C(=O)c1ccc(S(=O)(=O)N2CCOCC2)cc1)c1nc2ccc(F)cc2s1 | x | 92 | x | -1 | 106 | x | x | x
Cn1c(O)c(N=NC(=O)c2cc(-c3cccs3)nc3ccccc23)c2ccccc21 | 3 | 130* | 1 | 1 | 100 | 99 | 0 | 105
CC/C(=C\C(=O)c1ccncc1)Nc1ccc(O)cc1 | 3 | 107 | 0 | 25* | 113 | 96 | -10 | 98
O=C(Nc1nnc(-c2ccc3c(c2)CCCC3)o1)c1c(F)cccc1F | 0 | 68*[inhibitor] | 0 | -3 | 86 | 102 | 3 | 108
Cc1nc(NC(=O)/C=C/c2ccccc2)sc1C(=O)NCCO | 1 | 139* | 0 | 79* | 129 | 97 | -6 | 98
Cc1oc(-c2ccccc2Cl)nc1CS(=O)CC(=O)NC1CC1 (configuration not stated) | x | 99 | x | 0 | 101 | x | x | x
CSc1nc2ccccc2n1Cc1cccc([N+](=O)[O-])c1 | 5 | 152* | 2 | 1 | 108 | 100 | -5 | 103
COc1cc2ccccc2cc1C(=O)Nc1sc2c(c1C(N)=O)CCN(C(C)C)C2 | x | 107 | x | 29* | 150* | 170 | 42 | 110
O=C1C(=O)N(CCN2CCOCC2)C(c2ccccn2)/C1=C(/O)c1ccccc1 (configuration not stated) | -6 | 0.0*[inhibitor] | -1 | -27 | 0.0*[inhibitor] | 108 | 7 | 108
C=CCOc1ccc(C2=NOC(C(=O)Nc3ccc4c(c3)OCCO4)C2)cc1 (configuration not stated) | x | 100 | x | 0 | 102 | x | x | x
O=[N+]([O-])c1ccc(O)c(C(C#Cc2ccccc2)N2CCOCC2)c1 (configuration not stated) | x | 67*[inhibitor] | x | -13 | 77 | 105 | 4 | 105
COc1ccc(S(=O)(=O)Nc2cc3[nH]c(=O)oc3cc2C)cc1 | x | 95 | x | 1 | 100 | x | x | x
CC(C)n1c(SCC(=O)N2c3ccccc3Sc3ccccc32)nc2c1c(=O)n(C)c(=O)n2C | -3 | 1.0*[inhibitor] | -1 | -21 | -3.0*[inhibitor] | 99 | -3 | 104
C#CCOCCOCCOCCNc1nc(N2CCN(C(=O)[C@H](CCC(=O)O)n3cc(C(N)[C@H](C)CC)nn3)CC2)nc(N2CCN(C(=O)[C@H](Cc3cc4ccccc4[nH]3)n3cc(C(N)[C@H](C)CC)nn3)CC2)n1 (some centres not stated) | -2 | 101 | 0 | 1 | 101 | x | x | x
CCn1c2ccccc2c2nnc(SCC(=O)Nc3c(C)n(C)n(-c4ccccc4)c3=O)nc21 | 26 | 2.0*[inhibitor] | 1 | -17 | 2.0*[inhibitor] | 101 | -2 | 97
COc1ccc(NC(=O)C23CC4CC(C2)CC(c2ccc(C)cc2)(C4)C3)cc1 | 8 | 150* | 0 | 1 | 117 | 105 | 5 | 107
Cc1cccc(N=C2NC(=O)/C(=C/C=C/c3ccco3)S2)c1 | 0 | 64*[inhibitor] | 0 | -2 | 91 | 84 | -14 | 94
O=C(O)c1ccc(Cn2cc(C(F)(F)F)ccc2=O)cc1 | 1 | 37*[inhibitor] | 0 | -17 | 49 | 101 | -3 | 106
Cn1cc(CNC(=O)c2sc3cccc(Cl)c3c2Cl)cn1 | 2 | 131* | 0 | 11 | 102 | 96 | 2 | 101
SMILES | ABCG2 block | MEKK3 PB1 HTS | ABCB1 inh | MEKK2mut PB1 HTS | MEKK2wt PB1 HTS | MEKK2wt confirm | MEKK2mut-MEK5 | MEKK3-MEK5 inh
COc1ccc(NC(=O)c2sc3nc(N4CCOCC4)c4c(c3c2N)CC(C)(C)OC4)c(OC)c1 | x | 97 | x | -3 | 95 | x | x | x
COC(=O)c1cc(C#N)c(Oc2ccccc2OC)nc1C | 6 | 103 | 1 | 0 | 105 | x | x | x
COc1ccccc1CNC(=O)c1cc(S(=O)(=O)N2CCOCC2)cn1C | x | 95 | x | 1 | 94 | x | x | x
COCCn1c(C)nnc1SCC(=O)NNC(=O)c1ccc(Br)cc1 | x | 102 | x | 1 | 106 | x | x | x
COc1ccccc1NS(=O)(=O)c1ccc(NC(=O)c2[nH]nc(OC)c2[N+](=O)[O-])cc1 | x | 102 | x | 1 | 105 | x | x | x
Cc1cc(Nc2ccc(Cl)cc2)nc(-c2ccccc2O)n1 | x | 110 | x | 28* | 140* | 127 | 9 | 105
NNC(=O)c1csc(CS(=O)(=O)c2ccc(Cl)cc2)n1 | x | 103 | x | 2 | 98 | x | x | x
CC(C)c1nnc(NC(=O)C2CCCN2C(=O)Nc2ccccc2[N+](=O)[O-])s1 (configuration not stated) | 2 | 107 | 1 | -2 | 105 | x | x | x
COC(=O)c1cc(OC)c(OC)cc1NC(=O)CN1CCCCC1 | 2 | -1.0*[inhibitor] | 0 | -26 | -4.0*[inhibitor] | 92 | -10 | 88
OCCCCCNc1ncnc2ccccc12 | 3 | 128* | 0 | 12 | 111 | 101 | 2 | 98
COc1ccc(N2C(=NC(=O)CC3CCCCC3)SC3CS(=O)(=O)CC32)cc1 (configuration not stated) | x | 99 | x | -2 | 95 | x | x | x
CCN1CCN(Cc2ccc(NC(=O)c3cc(NC(=O)c4cnnc5ccccc45)cc(OC)c3)cc2C(F)(F)F)CC1 | x | 107 | x | 21 | 142* | 143 | 15 | 99
COCCCNC(=O)c1oc2ccc(S(=O)(=O)N3CCOCC3)cc2c1C | x | 99 | x | -1 | 99 | x | x | x

Assay outcomes as filed in PubChem BioAssay.
